This note sets out measurements from ChEMBL document CHEMBL4007431, “Systematic variation of the benzenesulfonamide part of the GluN2A selective NMDA receptor antagonist TCN-201” (Eur J Med Chem, 2017).

Holding throughout (format): cell-based
The target in assay [1] is T1, Glutamate NMDA receptor; Grin1/Grin2a (Rattus norvegicus) (UniProt P35439+Q00959). Kind of assay: Antagonist activity at rat GluN1A/GluN2A receptor expressed in Xenopus laevis oocytes assessed as inhibition of glutamate/glycine-induced channel current at 500 nM at -70 mV holding potential by two electrode voltage clamp method relative to TCN-201. A digest of the protocol: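 GluN1a/GluN2A-coinjected oocytes (0.8 ng of each cRNA) under TEVC at −70 mV and room temperature, perfused with Ba2+-Ringer at pH 7.4. 10 µM (S)-glutamate and 10 µM glycine open the channel. Compound at 500 nM final (from 10 mM DMSO stock) in agonist solution. Current inhibition compared with the lead. At least five oocytes each. One-way ANOVA with Tukey post hoc test.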
In general terms: Two-electrode voltage clamp is typically applied to oocytes expressing channels or transporters.

In assay [2] the target is T1, Glutamate NMDA receptor; Grin1/Grin2a (Rattus norvegicus). The experiment in a line: Potency index, ratio of TCN-201 IC50 to compound IC50 for rat GluN1A/GluN2A receptor expressed in Xenopus laevis oocytes.
Assay [3] has as its target Glutamate NMDA receptor; Grin1/Grin2a (Rattus norvegicus, UniProt P35439+Q00959). Kind of assay: Antagonist activity at rat GluN1A/GluN2A receptor expressed in Xenopus laevis oocytes assessed as inhibition of glutamate/glycine-induced channel current at -70 mV holding potential by two electrode voltage clamp method. The method, boiled down:
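Oocytes (stage V, defolliculated) coinjected with 0.8 ng GluN1a and 0.8 ng GluN2A cRNA. TEVC at room temperature, holding −70 mV, perfusion with Ba2+-Ringer (10 HEPES, 90 NaCl, 1 KCl, 1.5 BaCl2 mmol/L, pH 7.4). Currents evoked by glutamate plus glycine. Compounds diluted from 10 mM DMSO stocks into agonist solution, 1 nM to 10 µM final. n = 5 oocytes per concentration. Logistic fit with minimum 0% and maximum 100%; x0 taken as the half-maximal inhibition.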

In assay [4] the target is Glutamate NMDA receptor; Grin1/Grin2b (Rattus norvegicus) (UniProt P35439+Q00960). Kind of assay: Antagonist activity at rat GluN1A/GluN2B receptor expressed in Xenopus laevis oocytes assessed as inhibition of glutamate/glycine-induced channel current at 10 uM at -70 mV holding potential by two electrode voltage clamp method. A digest of the protocol:
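Oocytes were injected with GluN1a and GluN2B cRNA and recorded by TEVC with glutamate/glycine activation. Compounds tested at 10 µM, n = 5. One-way ANOVA with Tukey post hoc test.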

Active and inactive are the calls of the source. The rule behind the calls is not given here.

For the molecule `COc1cccc(S(=O)(=O)NCc2ccc(C(=O)NNC(=O)c3ccccc3)cc2)c1`, the fold change (FC) in assay [1] was -0.062.
Still for that read-out and setting: the same measure for `O=C(NNC(=O)c1ccc(CNS(=O)(=O)c2ccccc2)cc1)c1ccccc1`: 0.351; for `O=C(NNC(=O)c1ccc(CNS(=O)(=O)c2ccccc2F)cc1)c1ccccc1`: 0.019.
As to `O=C(NNC(=O)c1ccc(CNS(=O)(=O)c2ccccc2Cl)cc1)c1ccccc1`, the fold change (FC) in assay [1] was -0.092.
Regarding `O=C(NNC(=O)c1ccc(CNS(=O)(=O)c2cccs2)cc1)c1ccccc1`, the fold change (FC) in assay [1] was 0.529.
With `O=C(NNC(=O)c1ccc(CNS(=O)(=O)c2ccc(Cl)cc2)cc1)c1ccccc1`, the fold change (FC) in assay [1] was 0.279.
Turning to `O=C(NNC(=O)c1ccc(CNS(=O)(=O)c2cccc(I)c2)cc1)c1ccccc1`, the fold change (FC) in assay [1] is 1.19.
Same read-out and setting: the same measure for `N#Cc1cccc(S(=O)(=O)NCc2ccc(C(=O)NNC(=O)c3ccccc3)cc2)c1`: 0.151.
Turning to `O=C(NNC(=O)c1ccc(CNS(=O)(=O)c2cccnc2)cc1)c1ccccc1`, in assay [1], the fold change (FC) was determined as 0.151.
Still for that read-out and setting: the figure for `O=C(NNC(=O)c1ccc(CNS(=O)(=O)c2cccc([N+](=O)[O-])c2)cc1)c1ccccc1` is 0.161; for `O=C(NNC(=O)c1ccc(CNS(=O)(=O)c2ccccc2Br)cc1)c1ccccc1` it is 0.045.
The same measure, in the same setting: the figure for `O=C(NNC(=O)c1ccc(CNS(=O)(=O)c2ccc(F)cc2)cc1)c1ccccc1` is 0.103.
For the molecule `O=C(NNC(=O)c1ccc(CNS(=O)(=O)c2cccc(Cl)c2)cc1)c1ccccc1`, the fold change (FC) in assay [1] came to 1.21.
Turning to `O=C(NNC(=O)c1ccc(CNS(=O)(=O)c2cccc(F)c2)cc1)c1ccccc1`, in assay [1], the fold change (FC) was 0.818.
The same measure, in the same setting: the same measure for `O=C(NNC(=O)c1ccc(CNS(=O)(=O)c2ccc([N+](=O)[O-])cc2)cc1)c1ccccc1`: 0.002.
Turning to `O=C(NNC(=O)c1ccc(CNS(=O)(=O)c2ccc(I)cc2)cc1)c1ccccc1`, the fold change (FC) in assay [1] turned out to be 0.051.
Consider `O=C(NNC(=O)c1ccc(CNS(=O)(=O)c2ccc(Br)cc2)cc1)c1ccccc1`, for which, in assay [1], the fold change (FC) came to 0.315.
On to `O=C(NNC(=O)c1ccc(CNS(=O)(=O)c2cccc(Br)c2)cc1)c1ccccc1`, for which, in assay [2], the Ratio IC50 turned out to be 2.5. For the same molecule, the IC50 in assay [3] turned out to be 204 nM. For the same molecule, the inhibition entry in assay [4] is “inactive”. Further, in assay [1], the fold change (FC) stood at 1.27.
Turning to `Cc1cccc(S(=O)(=O)NCc2ccc(C(=O)NNC(=O)c3ccccc3)cc2)c1`, the fold change (FC) in assay [1] turned out to be 0.28.
As for `O=C(NNC(=O)c1ccc(CNS(=O)(=O)c2ccc(F)c(Cl)c2)cc1)c1ccccc1`, the IC50 in assay [3] was 512 nM. Also, the inhibition entry in assay [4] is “inactive”.
For the molecule `Nc1ccc(S(=O)(=O)NCc2ccc(C(=O)NNC(=O)c3ccccc3)cc2)cc1`, the fold change (FC) in assay [1] stood at 0.379.
Take `O=C(O)c1ccc(S(=O)(=O)NCc2ccc(C(=O)NNC(=O)c3ccccc3)cc2)cc1`: the fold change (FC) in assay [1] amounted to 0.283.
With `O=C(NNC(=O)c1ccc(CNS(=O)(=O)c2ccccc2[N+](=O)[O-])cc1)c1ccccc1`, the fold change (FC) in assay [1] was found to be 0.397.

A word on the IC50: it is the concentration needed to halve the response being measured.
